ChEMBL document CHEMBL4680287, “Ibrexafungerp: An orally active β-1,3-glucan synthesis inhibitor” (Bioorg Med Chem Lett, 2021)
In brackets after ≈: the same amount, converted by molar mass.

Columns and labels:
Aspergillus fumigatus [1] = assay: Antifungal activity against Aspergillus fumigatus MF5668 infected in ip dosed DBA/2N mouse assessed as 50% mouse survival administered bid administered for 7 days starting from 15 to 30 mins post infection and measured up to 21 days; conditions: 168 h
[2] = Inhibition of beta-1,3-glucan synthase in Candida albicans MY1055 microsomal membrane assessed as inhibition of TCA-insoluble material formation using UDP-[3H]-glucose as substrate incubated for 2 hrs in presence of GTP by radioactivity-based assay; format: microsomes, Microsome
In short: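 GS IC50 measured using Candida albicans MY1055 microsomal membrane fragments as the enzyme source.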

Candida albicans [3] = assay: Antifungal activity against Candida albicans MY1055 infected in DBA/2 mouse model of disseminated candidiasis assessed as reduction in fungal burden in kidney by measuring log change in colony forming units at 0.125 mg/kg, ip bid for 7 days by TOKA; format: functional; conditions: time 7 day
In short: (§1)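 Murine disseminated candidiasis model (TOKA) in mice challenged with C. albicans MY1055 at 2.44 x 10^4 CFU/mouse. Dosed PO, or IP where stated. Kidneys collected aseptically 7 days after challenge and CFUs/g counted. Change in log CFU/g is relative to sham-treated controls; significance by two-tailed t test. Clearance is the percentage of kidneys below the detection limit.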

Candida albicans [4] = assay: Antifungal activity against Candida albicans MY1055 infected in DBA/2 mouse model of disseminated candidiasis assessed as reduction in fungal burden in kidney by measuring log change in colony forming units at 0.5 mg/kg, ip bid for 7 days by TOKA; format: functional; conditions: time 7 day
In short: as §1

Aspergillus fumigatus [5] = assay: Antifungal activity against Aspergillus fumigatus MF5668 assessed inhibition of fungal growth by measuring morphological changes measured after 24 hrs by microscopy; format: functional; conditions: read-out: MEC
In short: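 Microdilution per CLSI protocols in RPMI medium. Read-out is the minimum effective concentration (MEC). Run without serum and with 50% human serum.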

Aspergillus fumigatus [6] = assay: Antifungal activity against Aspergillus fumigatus MF5668 infected in DBA/2N mouse assessed as mouse survival at 0.03 mg/kg, ip bid administered for 7 days starting from 15 to 30 mins post infection and measured up to 21 days relative to control; format: functional; conditions: 168 h, time 7 day
In short: (§2)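 DBA/2N mice were infected IV with A. fumigatus MF5668 (6.7 x 10^5 CFU/mouse) and treated IP bid for 7 days. Percent survival per dose group was scored at the end of the 21-day survival model and compared with the sham-treated control group.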

Aspergillus fumigatus [7] = assay: Antifungal activity against Aspergillus fumigatus MF5668 infected in ip dosed DBA/2N mouse assessed as 90% mouse survival administered bid administered for 7 days starting from 15 to 30 mins post infection and measured up to 21 days; format: functional; conditions: 168 h, time 7 day
Candida albicans [8] = assay: Antifungal activity against Candida albicans MY1055 infected in DBA/2 mouse model of disseminated candidiasis assessed as reduction in fungal burden in kidney by measuring log change in colony forming units at 0.0078 mg/kg, ip bid for 7 days by TOKA; format: functional; conditions: time 7 day
In short: as §1

Candida albicans [9] = assay: Antifungal activity against Candida albicans MY1055 assessed as fungal growth inhibition measured after 24 hrs in presence of 50% mouse serum by liquid microdilution method; format: functional
In short: (§3)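 Broth microdilution per CLSI protocols in RPMI medium. Read-out is the MIC, the lowest concentration completely inhibiting fungal growth. Run without serum and with added serum.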

Candida albicans [10] = assay: Antifungal activity against Candida albicans MY1055 infected in DBA/2 mouse model of disseminated candidiasis assessed as reduction in fungal burden in kidney by measuring log change in colony forming units at 0.125 mg/kg, po bid for 7 days by TOKA; format: functional; conditions: time 7 day
In short: as §1

Aspergillus fumigatus [11] = assay: Antifungal activity against Aspergillus fumigatus MF5668 infected in DBA/2N mouse assessed as mouse survival at 0.125 mg/kg, ip bid administered for 7 days starting from 15 to 30 mins post infection and measured up to 21 days relative to control; format: functional; conditions: 168 h, time 7 day
In short: as §2

Aspergillus fumigatus [12] = assay: Antifungal activity against Aspergillus fumigatus MF5668 infected in DBA/2N mouse assessed as mean survival time at 0.125 mg/kg, ip bid administered for 7 days starting from 15 to 30 mins post infection and measured up to 21 days; format: functional; conditions: time 7 day
In short: (§4)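 DBA/2N mice were challenged IV with A. fumigatus MF5668 at 6.7 x 10^5 CFU/mouse, then dosed IP twice daily for 7 days. Survival was followed over a 21-day model, and mean survival time in days was recorded per dose group. A sham-treated control group was run alongside.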

Aspergillus fumigatus [13] = assay: Antifungal activity against Aspergillus fumigatus MF5668 infected in DBA/2N mouse assessed as mean survival time at 0.03 mg/kg, ip bid administered for 7 days starting from 15 to 30 mins post infection and measured up to 21 days; format: functional; conditions: time 7 day
In short: as §4

Candida albicans [14] = assay: Antifungal activity against Candida albicans MY1055 infected in ip dosed DBA/2 mouse model of disseminated candidiasis assessed as reduction in fungal burden in kidney administered bid for 7 days by TOKA; format: functional; conditions: 168 h, time 7 day
In short: as §1

Candida albicans [15] = assay: Antifungal activity against Candida albicans MY1055 assessed as fungal growth inhibition measured after 24 hrs by liquid microdilution method; format: functional
In short: as §3

Aspergillus fumigatus [16] = assay: Antifungal activity against Aspergillus fumigatus MF5668 infected in DBA/2N mouse assessed as mouse survival at 2 mg/kg, ip bid administered for 7 days starting from 15 to 30 mins post infection and measured up to 21 days relative to control; format: functional; conditions: 168 h, time 7 day
In short: as §2

Aspergillus fumigatus [17] = assay: Antifungal activity against Aspergillus fumigatus MF5668 infected in DBA/2N mouse assessed as mouse survival at 0.5 mg/kg, ip bid administered for 7 days starting from 15 to 30 mins post infection and measured up to 21 days relative to control; format: functional; conditions: 168 h, time 7 day
In short: as §2

Candida albicans [18] = assay: Antifungal activity against Candida albicans MY1055 infected in DBA/2 mouse model of disseminated candidiasis assessed as reduction in fungal burden in kidney by measuring log change in colony forming units at 0.03 mg/kg, po bid for 7 days by TOKA; format: functional; conditions: time 7 day
In short: as §1

Candida albicans [19] = assay: Antifungal activity against Candida albicans MY1055 infected in DBA/2 mouse model of disseminated candidiasis assessed as reduction in fungal burden in kidney by measuring log change in colony forming units at 0.03 mg/kg, ip bid for 7 days by TOKA; format: functional; conditions: time 7 day
In short: as §1

Candida albicans [20] = assay: Antifungal activity against Candida albicans MY1055 infected in DBA/2 mouse model of disseminated candidiasis assessed as reduction in fungal burden in kidney by measuring log change in colony forming units at […], po bid for 7 days by TOKA; format: functional; conditions: time 7 day
In short: as §1

CC[C@H](C)C[C@H](C)CCCCCCCCC(=O)N[C@H]1C[C@@H](O)[C@@H](NCCN)NC(=O)[C@@H]2[C@@H](O)CCN2C(=O)[C@H]([C@H](O)CCN)NC(=O)[C@H]([C@H](O)[C@@H](O)c2ccc(O)cc2)NC(=O)[C@@H]2C[C@@H](O)CN2C(=O)[C@H]([C@@H](C)O)NC1=O [CASPOFUNGIN]
ED50 (Aspergillus fumigatus [1]): 0.07 mg/kg
IC50 [2]: 0.001 µg/mL
Activity (Candida albicans [3]): -4 deltalog10CFU
Activity (Candida albicans [4]): -3.96 deltalog10CFU
minimal effective concentration (Aspergillus fumigatus [5]): < 0.03 µg/mL
survival at 0.03 mg/kg (Aspergillus fumigatus [6]): 50%
ED90 (Aspergillus fumigatus [7]): 0.83 mg/kg
Activity (Candida albicans [8]): -3.62 deltalog10CFU
MIC (Candida albicans [9]): 0.25 µg/mL
Activity (Candida albicans [10]): -4.2 deltalog10CFU
survival at 0.125 mg/kg (Aspergillus fumigatus [11]): 60%
MST (Aspergillus fumigatus [12]): 14.7 days
MST (Aspergillus fumigatus [13]): 13.1 days
ED99 (Candida albicans [14]): < 0.0001 mg/kg
MIC (Candida albicans [15]): 0.06 µg/mL (≈ 0.0549 µM)
survival at 2 mg/kg (Aspergillus fumigatus [16]): 90%
survival at 0.5 mg/kg (Aspergillus fumigatus [17]): 90%
Activity (Candida albicans [18]): -2.3 deltalog10CFU
Activity (Candida albicans [19]): -3.28 deltalog10CFU
Activity (Candida albicans [20]): -4.2 deltalog10CFU
